The values that follow come from ChEMBL document CHEMBL1130195, “6-Chloro-5-methyl-1-[[2-[(2-methyl-3-pyridyl)oxy]-5-pyridyl]carbamoyl]- indoline (SB-242084): the first selective and brain penetrant 5-HT2C receptor antagonist” (J Med Chem, 1997).

The target of assay [1] is Serotonin 2 receptors; 5-HT2a & 5-HT2c (Homo sapiens) (UniProt P28223+P28335). The assay is described as follows: Selectivity for 5-HT2C over 5-HT2A receptor. It is filed as protein assay.
The target of assay [2] is 5-hydroxytryptamine receptor 2A (Homo sapiens, UniProt P28223). The assay is described as follows: Displacement of [3H]ketanserin from 5-hydroxytryptamine 2A receptor expressed in HEK 293 cells. It is filed as cell-based, HEK293. The method in brief: (§1)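 Human cloned receptors expressed in HEK 293 cells. Radioligands: [3H]5-HT for 5-HT2B, [3H]ketanserin for 5-HT2A, [3H]mesulergine for 5-HT2C. Each value is the mean of at least two determinations, each within 0.2 log unit of the mean.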
Sequence of 5-hydroxytryptamine receptor 2A (P28223 whole entry): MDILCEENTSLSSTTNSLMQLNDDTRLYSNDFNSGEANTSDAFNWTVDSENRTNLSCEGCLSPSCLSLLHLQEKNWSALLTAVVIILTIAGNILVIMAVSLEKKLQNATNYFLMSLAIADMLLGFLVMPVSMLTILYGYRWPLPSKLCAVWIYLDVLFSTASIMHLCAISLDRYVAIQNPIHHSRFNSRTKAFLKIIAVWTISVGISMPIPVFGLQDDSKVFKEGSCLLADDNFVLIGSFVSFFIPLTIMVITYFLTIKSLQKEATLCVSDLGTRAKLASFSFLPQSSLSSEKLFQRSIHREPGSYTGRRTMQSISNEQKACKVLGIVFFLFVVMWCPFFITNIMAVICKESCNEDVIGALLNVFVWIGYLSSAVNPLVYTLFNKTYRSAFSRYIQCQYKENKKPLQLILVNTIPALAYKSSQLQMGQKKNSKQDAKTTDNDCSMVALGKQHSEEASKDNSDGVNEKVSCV
(Loss of bound radioactivity is the signal in a displacement assay; it reports binding, not function.)

The next assay deals with Rattus norvegicus. Nature of the assay: Mean dose required to reverse m-chlorophenyl-piperazine (mCPP) induced hypolocomotion (7 mg/kg ip administered 30 min pretest). Format: functional. Particulars: 0.5 h, read-out: ID50 (the source's name). The method, boiled down:
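Test compound given orally. Hypolocomotion was induced by mCPP, 7 mg/kg ip, 30 min pretest. The ID50 is the dose reversing hypolocomotion by 50%, reported as mean with confidence limits.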

The target in assay [3] is T1, 5-hydroxytryptamine receptor 2C (Homo sapiens, UniProt P28335).
T1 sequence (P28335 whole entry): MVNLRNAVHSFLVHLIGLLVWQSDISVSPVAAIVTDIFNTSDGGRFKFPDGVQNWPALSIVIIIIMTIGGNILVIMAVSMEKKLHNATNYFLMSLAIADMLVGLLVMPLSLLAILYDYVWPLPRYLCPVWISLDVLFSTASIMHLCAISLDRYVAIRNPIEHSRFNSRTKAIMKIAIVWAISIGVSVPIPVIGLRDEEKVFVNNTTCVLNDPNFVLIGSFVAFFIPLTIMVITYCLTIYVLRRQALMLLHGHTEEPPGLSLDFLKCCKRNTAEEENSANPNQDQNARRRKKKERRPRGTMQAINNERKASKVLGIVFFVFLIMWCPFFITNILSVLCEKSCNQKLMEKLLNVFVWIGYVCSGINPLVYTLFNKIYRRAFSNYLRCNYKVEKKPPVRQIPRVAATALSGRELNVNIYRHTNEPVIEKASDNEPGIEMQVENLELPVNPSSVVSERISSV
Nature of the assay: Displacement of [3H]mesulergine from 5-hydroxytryptamine 2C receptor expressed in HEK 293 cells. Format: cell-based, HEK293. The method in brief:
as §1

The target in the next assay is T2, Cytochrome P450 1A2 (Homo sapiens, UniProt P05177).
T2 sequence (P05177 whole entry): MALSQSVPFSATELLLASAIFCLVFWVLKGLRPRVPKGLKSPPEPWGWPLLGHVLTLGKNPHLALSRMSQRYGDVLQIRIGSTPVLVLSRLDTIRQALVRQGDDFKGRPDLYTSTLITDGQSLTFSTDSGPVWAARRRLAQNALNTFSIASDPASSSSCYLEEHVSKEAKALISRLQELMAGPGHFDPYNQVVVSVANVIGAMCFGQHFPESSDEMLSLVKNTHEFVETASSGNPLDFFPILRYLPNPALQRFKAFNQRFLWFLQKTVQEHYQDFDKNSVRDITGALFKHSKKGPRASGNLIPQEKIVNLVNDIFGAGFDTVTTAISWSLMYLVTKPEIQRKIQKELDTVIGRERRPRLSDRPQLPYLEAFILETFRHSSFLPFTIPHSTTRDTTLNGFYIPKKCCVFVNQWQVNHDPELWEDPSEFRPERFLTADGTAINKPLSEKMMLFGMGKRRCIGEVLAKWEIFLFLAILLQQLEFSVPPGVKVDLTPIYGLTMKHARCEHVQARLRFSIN
The assay is described as follows: Inhibition of heterologously expressed human Cytochrome P450 1A2 at 500 uM. It is filed as ADME.

Assay [4] has as its target 5-hydroxytryptamine receptor 2B (Homo sapiens, UniProt P41595). Nature of the assay: Displacement of [3H]5-HT from 5-hydroxytryptamine 2B receptor expressed in HEK 293 cells. Format: cell-based, HEK293. The method, boiled down: as §1
In assay [5] the target is Cytochrome P450 2C19 (Homo sapiens) (UniProt P33261). Nature of the assay: Inhibition of heterologously expressed human Cytochrome P450 2C19 at 100 uM.
Sequence of Cytochrome P450 2C19 (Homo sapiens) (P33261 whole entry, looked up): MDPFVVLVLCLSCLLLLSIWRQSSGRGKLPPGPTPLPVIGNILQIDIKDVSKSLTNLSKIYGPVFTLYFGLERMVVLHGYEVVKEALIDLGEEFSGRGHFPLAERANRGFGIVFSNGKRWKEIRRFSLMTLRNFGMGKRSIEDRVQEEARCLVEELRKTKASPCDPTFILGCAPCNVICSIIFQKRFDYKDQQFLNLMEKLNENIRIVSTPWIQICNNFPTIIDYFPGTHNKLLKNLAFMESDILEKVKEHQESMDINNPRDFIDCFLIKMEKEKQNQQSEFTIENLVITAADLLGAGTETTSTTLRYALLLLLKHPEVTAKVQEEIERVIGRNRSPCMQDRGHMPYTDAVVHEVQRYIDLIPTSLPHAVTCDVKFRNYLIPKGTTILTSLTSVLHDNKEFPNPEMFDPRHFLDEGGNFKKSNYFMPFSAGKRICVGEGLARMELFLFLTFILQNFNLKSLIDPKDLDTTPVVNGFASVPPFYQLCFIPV
For another assay, the target named is Cytochrome P450 2D6 (Homo sapiens, UniProt P10635). Nature of the assay: Inhibition of heterologously expressed human Cytochrome P450 2D6 at 10 uM. It is filed as ADME.
Sequence of Cytochrome P450 2D6 (P10635 whole entry): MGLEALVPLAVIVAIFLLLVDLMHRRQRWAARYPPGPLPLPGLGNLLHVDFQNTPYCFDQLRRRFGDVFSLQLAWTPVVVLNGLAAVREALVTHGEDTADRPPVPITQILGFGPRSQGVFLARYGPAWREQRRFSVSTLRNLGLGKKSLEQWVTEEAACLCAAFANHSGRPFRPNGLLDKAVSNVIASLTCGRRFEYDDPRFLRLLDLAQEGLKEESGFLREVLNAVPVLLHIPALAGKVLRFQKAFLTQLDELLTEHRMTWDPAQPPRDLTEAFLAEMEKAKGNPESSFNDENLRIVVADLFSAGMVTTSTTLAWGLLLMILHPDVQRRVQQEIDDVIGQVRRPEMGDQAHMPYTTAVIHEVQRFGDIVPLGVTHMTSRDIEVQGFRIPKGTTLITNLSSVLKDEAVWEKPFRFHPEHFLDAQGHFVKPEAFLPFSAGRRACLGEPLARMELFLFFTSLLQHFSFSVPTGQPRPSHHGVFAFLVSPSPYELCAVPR
Another assay addresses Cytochrome P450 2C9 (Homo sapiens, UniProt P11712). The assay is described as follows: Inhibition of heterologously expressed human Cytochrome P450 2C9 at 100 uM. It is filed as ADME.
Assay [6] deals with Cytochrome P450 2C19 (Homo sapiens) (UniProt P33261). Nature of the assay: Inhibition of heterologously expressed human Cytochrome P450 2C19 at 100 uM. The source holds these as a separate data set.
The target of assay [7] is T3, Cytochrome P450 3A4 (Homo sapiens, UniProt P08684). Nature of the assay: Inhibition of heterologously expressed human Cytochrome P450 3A at 1 uM. Format: ADME.
T3 sequence (P08684 whole entry): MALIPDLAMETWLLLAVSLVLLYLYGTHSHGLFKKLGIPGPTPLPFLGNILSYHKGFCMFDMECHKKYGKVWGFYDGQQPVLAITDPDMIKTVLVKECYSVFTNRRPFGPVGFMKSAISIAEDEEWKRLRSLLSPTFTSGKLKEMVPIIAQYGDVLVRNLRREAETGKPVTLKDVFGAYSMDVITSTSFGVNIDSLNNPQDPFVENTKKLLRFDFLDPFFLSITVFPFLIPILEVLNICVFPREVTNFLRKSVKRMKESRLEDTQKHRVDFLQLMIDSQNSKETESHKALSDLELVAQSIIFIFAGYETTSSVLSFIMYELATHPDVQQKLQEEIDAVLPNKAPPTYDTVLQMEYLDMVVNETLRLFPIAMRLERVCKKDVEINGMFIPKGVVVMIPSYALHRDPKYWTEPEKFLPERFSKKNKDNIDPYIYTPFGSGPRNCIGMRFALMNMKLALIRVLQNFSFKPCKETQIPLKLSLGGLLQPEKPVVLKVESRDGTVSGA
The target in assay [8] is T3, Cytochrome P450 3A4. The assay is described as follows: Inhibition of heterologously expressed human Cytochrome P450 3A at 1 uM.

Molecules are shown by their SMILES.

Sequence of Serotonin 2 receptors; 5-HT2a & 5-HT2c (Homo sapiens) (P28223 whole entry, looked up, one chain of several): as the sequence (P28223 whole entry) above
Sequence of 5-hydroxytryptamine receptor 2B (P41595 whole entry): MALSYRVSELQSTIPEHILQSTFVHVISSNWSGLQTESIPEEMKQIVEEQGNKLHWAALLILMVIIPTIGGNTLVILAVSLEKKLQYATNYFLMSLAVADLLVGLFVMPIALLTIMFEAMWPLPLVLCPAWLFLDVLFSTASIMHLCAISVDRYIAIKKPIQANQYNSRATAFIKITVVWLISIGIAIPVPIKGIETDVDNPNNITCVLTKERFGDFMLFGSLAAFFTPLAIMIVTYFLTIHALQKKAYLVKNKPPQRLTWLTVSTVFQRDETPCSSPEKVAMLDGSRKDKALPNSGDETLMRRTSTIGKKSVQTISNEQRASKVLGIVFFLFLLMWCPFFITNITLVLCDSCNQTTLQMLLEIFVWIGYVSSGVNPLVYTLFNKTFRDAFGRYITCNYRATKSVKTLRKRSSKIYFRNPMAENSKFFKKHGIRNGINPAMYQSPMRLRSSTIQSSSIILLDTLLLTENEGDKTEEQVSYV
Sequence of Cytochrome P450 2C9 (P11712 whole entry): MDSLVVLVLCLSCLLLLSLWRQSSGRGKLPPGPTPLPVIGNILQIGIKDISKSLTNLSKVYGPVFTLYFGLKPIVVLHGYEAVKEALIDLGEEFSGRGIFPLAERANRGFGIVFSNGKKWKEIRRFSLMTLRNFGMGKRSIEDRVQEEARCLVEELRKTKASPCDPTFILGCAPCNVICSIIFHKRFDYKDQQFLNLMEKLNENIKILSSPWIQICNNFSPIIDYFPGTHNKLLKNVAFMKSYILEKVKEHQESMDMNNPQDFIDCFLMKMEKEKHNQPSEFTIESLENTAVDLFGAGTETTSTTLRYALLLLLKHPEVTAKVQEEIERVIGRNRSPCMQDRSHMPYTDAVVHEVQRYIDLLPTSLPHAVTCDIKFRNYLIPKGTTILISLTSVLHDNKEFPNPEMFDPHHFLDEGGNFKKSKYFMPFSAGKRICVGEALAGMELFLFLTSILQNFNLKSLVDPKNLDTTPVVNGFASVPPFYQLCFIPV

One may read the Ki as the equilibrium dissociation constant of an inhibitor or competing ligand from its target. High values mean lower affinity, low ones higher affinity. Regarding `CSc1cc2c(cc1Cl)N(C(=O)Nc1cccnc1)CC2`, in assay [1], the Selectivity ratio came out at 420. Further, the Ki in assay [2] is 2510 nM; in assay [3], 6.31 nM. Besides, the ED50 in the assay with Rattus norvegicus stood at 10 mg/kg.
For orientation: IC50 means the concentration needed to halve the response being measured. Take `Cn1ccc2cc3c(cc21)CCN3C(=O)Nc1cccnc1`: the IC50 at Cytochrome P450 1A2 was 50 nM; in [5] it was above 100000 nM; on Cytochrome P450 2D6, 30000 nM; on Cytochrome P450 2C9, above 100000 nM. In addition, the results for the Ki in assay [4] and in [2] were 25.1 nM and 2000 nM, respectively. Further, the ED50 in the assay on Rattus norvegicus worked out at 5.5 mg/kg.
For `Cc1cc2c(cc1Cl)N(C(=O)Nc1ccc(Oc3cccnc3C)nc1)CC2` [SB-242084], the IC50 (in assay [6]; against Cytochrome P450 1A2; at Cytochrome P450 3A4 [7]; on Cytochrome P450 2D6; against Cytochrome P450 2C9) was above 100000 nM in each case. The inhibition constant (Ki) in assay [4] was 100 nM; in [2], 158 nM; in assay [3] it was 1 nM. Besides, the Selectivity ratio in [1] is 160. Further, in the assay on Rattus norvegicus, the ED50 worked out at 2 mg/kg.
Consider `Cc1cc2c(cc1Cl)N(C(=O)Nc1cccnc1)CC2`, for which, in assay [1], the Selectivity ratio amounted to 30. Besides, the Ki was 158 nM in assay [2] and 6.31 nM in [3]. Further, the ED50 in the assay with Rattus norvegicus turned out to be 0.6 mg/kg.
For `CSc1cc2c(cc1C(F)(F)F)N(C(=O)Nc1cccnc1)CC2`, the IC50 against Cytochrome P450 1A2 was 13 nM; against Cytochrome P450 3A4 [8], above 100000 nM; on Cytochrome P450 2D6, 110 nM; against Cytochrome P450 2C9 it was above 100000 nM. In addition, the Ki is 12.6 nM in assay [4], 398 nM in assay [2] and 2.51 nM in assay [3]. Also, the ED50 in the assay on Rattus norvegicus turned out to be 1.5 mg/kg.
